Compound activity deposited in PubChem BioAssay by Sanford-Burnham Center for Chemical Genomics.
Scp1 inh = blocks human Scp-1 phosphatase activity | 340,000 tested, 0.88% active | AID 493091 | Q9GZU7 | Recombinant Scp1, phosphopeptide, malachite green phosphate absorbance | inhibition, % at 20 µM;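 active means inhibition above about 50% at 20 µM, limit read from the data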;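 further: plate controls were DMSO wells with enzyme for no effect and wells lacking enzyme for full effect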
Target sequence (Q9GZU7 76-261 limits assumed): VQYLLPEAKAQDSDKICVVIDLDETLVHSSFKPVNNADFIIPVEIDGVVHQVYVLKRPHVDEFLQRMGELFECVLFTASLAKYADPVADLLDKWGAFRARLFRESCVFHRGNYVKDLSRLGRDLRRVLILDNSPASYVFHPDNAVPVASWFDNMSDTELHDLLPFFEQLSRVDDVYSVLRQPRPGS
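Test system – truncated SCP-1 phosphatase (76-261aa) · Reagent – Phosphorylated 17-residue peptide substrate · Incubation – 45 min room-temperature reaction, 5 min colour, 30 min stabiliser · Detection – colorimetric phosphate reagent with accelerator and stabiliser, absorbance at 630 nm · Measure – % inhibition at 20 µM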
LMPTP block = blocks human LMPTP phosphatase; P24666; recombinant LMPTP-A, OMFP fluorogenic substrate, fluorescence intensity; inhibition, % at 20 µM; 360,000 tested, 0.22% active; AID 651560;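 active means compounds that cut the enzyme signal by at least half of the control window in the single-dose screen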;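 further: plate controls were DMSO wells with enzyme plus substrate for no effect and substrate without enzyme for full effect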
Target sequence (P24666 whole entry, looked up): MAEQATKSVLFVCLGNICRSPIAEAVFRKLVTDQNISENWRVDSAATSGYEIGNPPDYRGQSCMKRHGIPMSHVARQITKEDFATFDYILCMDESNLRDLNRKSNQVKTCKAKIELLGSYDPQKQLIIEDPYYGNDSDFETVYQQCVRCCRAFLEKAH
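Assay system: LMPTP-A phosphatase enzyme | Input: 0.625 nM enzyme | Also added: Fluorogenic phosphatase substrate OMFP at 400 µM final | Compound dosing: One test concentration per compound, 20 µM, with 3% DMSO overall | Schedule: 50 min enzyme reaction at room temperature, protected from light | Signal: Fluorescence intensity | Benchmarks: no-enzyme and uninhibited controls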
STEP inh = inhibitors of human striatal-enriched phosphatase STEP | P54829 | recombinant STEP, OMFP fluorogenic substrate, fluorescence | inhibition, % at 20 µM | 360,000 tested, 0.25% active;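 active means inhibition at 20 µM, scaled per plate between control wells, above about 37%, limit read from the data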;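 further: 0% = DMSO with enzyme and substrate and 100% = substrate only without enzyme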
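medium = Bis-Tris buffer pH 6.0, 2.5 mM DTT, 0.005% Tween 20 | test system = STEP (striatal-enriched tyrosine phosphatase) enzyme, cell-free | measure = normalized % inhibition | compound dosing = 20 µM, 1% DMSO | also added = 25 µM OMFP | schedule = reaction 20 min, ambient temperature | measured by = fluorescence read at 480 nm ex / 540 nm em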
DNMT1 inh = blocks human DNA methyltransferase DNMT1 | P26358 | DNMT1 molecular beacon, Hinp1I cleavage, fluorescence | inhibition (reported as % activation of signal), % at 10 µM | 360,000 tested, 0.83% active; in the data active means inhibition above about 50%
SUMO1-SIM PPI = modulators of human SUMO1-mediated protein-protein interactions. P63165. SUMO1 binding to a labelled peptide, TR-FRET, 1 h. inhibition, % at 20 µM. 360,000 tested, 0.33% active. AID 602429; in the data active means inhibition above about 37%
Target sequence (P63165 whole entry, looked up): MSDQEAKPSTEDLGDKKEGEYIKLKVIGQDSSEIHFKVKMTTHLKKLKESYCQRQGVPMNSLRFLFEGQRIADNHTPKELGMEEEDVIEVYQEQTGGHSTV
Beacon interf DR = shows spectral interference in the DNMT1 beacon assay | IC50, µM | AID 602382 | molecular beacon fluorescence, spectral interference counter-screen | 200 tested, under 10 active | shares compounds with DNMT1 inh; call rule not given here
DNMT1 inh conf = confirmation of human DNMT1 inhibitors; shares compounds with DNMT1 inh; DNMT1 molecular beacon HinP1I cleavage, fluorescence; inhibition, % at 10 µM; 2,300 tested, 8% active; AID 602385;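 active means average inhibition of at least 30% in the single-concentration confirmation test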
DNMT1 interf = shows spectral interference in the DNMT1 beacon assay; shares compounds with DNMT1 inh; DNMT1 molecular beacon spectral interference counterscreen, fluorescence 485/520; activation (fluorescence interference), % at 10 µM; 2,300 tested, 1% active;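 active means activation of at least 30% at 10 µM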;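 further: DNMT1 catalytic domain with a HinP1I cleavage step and a FAM/dabcyl DNA beacon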
* hit, by the source's call. Rows were chosen to be rich in hits. Some 1.7% of all compounds tested hit in one or more screens of this group.

Results for O=c1[nH]c(O)c(/C=C2\C=Nc3ccc(OCc4ccccc4)cc32)c(=O)[nH]1 ?
Scp1 inh: -5; LMPTP block: 1; STEP inh: 0; DNMT1 inh: 71*; SUMO1-SIM PPI: 4; DNMT1 inh conf: 8; DNMT1 interf: 0

Results for CCN1C(=O)C(=C2C=C(C)N(Cc3ccco3)C(C)=C2)C(=O)N(CC)C1=S ?
Scp1 inh: -15; LMPTP block: 1; STEP inh: 1; DNMT1 inh: -2; SUMO1-SIM PPI: 2

Results for C/C(=C/CCC(C)[C@H]1CC[C@@]2(C)C3=C(CC[C@]12C)[C@@]1(C)CCC(=O)C(C)(C)[C@@H]1CC3)C(=O)O (stereo partly specified) ?
Scp1 inh: -8; LMPTP block: 3; STEP inh: 0; DNMT1 inh: 60*; SUMO1-SIM PPI: 41*; Beacon interf DR: >99; DNMT1 inh conf: 23; DNMT1 interf: -9

How did C[C@]12CCC3C(CC[C@H]4C[C@@H](O)CC[C@]34C)C1C[C@@H](O)[C@]2(C)O (stereo partly specified) do in these assays?
Scp1 inh: -12; LMPTP block: -2; STEP inh: -4; DNMT1 inh: 1; SUMO1-SIM PPI: -2

How did COC(=O)C1=C(c2cccc(OCc3ccccc3)c2)C[C@@H]2CC[C@H]1N2C(=O)NCc1ccccc1C(F)(F)F do in these assays?
Scp1 inh: -5; LMPTP block: 7; STEP inh: 5; DNMT1 inh: 7; SUMO1-SIM PPI: 0

How did CCN1C(=O)NC(=O)/C(=C/c2cc(C)n(-c3sc(C)c(C)c3C#N)c2C)C1=O do in these assays?
Scp1 inh: -3; LMPTP block: 0; STEP inh: -2; DNMT1 inh: 10; SUMO1-SIM PPI: 18

How did CN(C)c1ccc(/C=C2\C(=O)NC(=O)N(CCc3ccc(F)cc3)C2=O)cc1 do in these assays?
Scp1 inh: 17; LMPTP block: 1; STEP inh: 2; DNMT1 inh: -5; SUMO1-SIM PPI: -3

How did CC(C)c1ccc(N2C(=O)NC(=O)/C(=C\C=C\c3ccco3)C2=O)cc1 do in these assays?
Scp1 inh: 5

How did Cc1noc(C)c1COc1ccc(C(=O)NCC2(N(C)C)CCCCC2)cc1 do in these assays?
LMPTP block: -3; STEP inh: -1; DNMT1 inh: 1; SUMO1-SIM PPI: -2

How did Cc1cccc(C)c1N1CCN(c2c(C)cccc2C)CC1 do in these assays?
Scp1 inh: -3; LMPTP block: 0; STEP inh: -2; DNMT1 inh: 1; SUMO1-SIM PPI: -4

How did CCN1C(=O)C(=C/C=C/c2ccco2)C(=O)N(CC)C1=S do in these assays?
Scp1 inh: 55*; LMPTP block: 6; STEP inh: -6; DNMT1 inh: 101*; SUMO1-SIM PPI: 19; DNMT1 inh conf: 12; DNMT1 interf: -3

Results for CN(C)c1ccc(/C=C2/C(=O)NC(=O)N(Cc3ccco3)C2=O)cc1 ?
Scp1 inh: 33; LMPTP block: 2; STEP inh: 5; DNMT1 inh: 94*; SUMO1-SIM PPI: 8; DNMT1 inh conf: 11; DNMT1 interf: 6

How did COc1nc2ccccc2c(=O)n1-c1ccc(Cl)cc1 do in these assays?
Scp1 inh: -7; LMPTP block: -1; STEP inh: -1; DNMT1 inh: 15; SUMO1-SIM PPI: 0

Results for C[C@@H]1CN([C@@H](C)CO)C(=O)CCCn2cc(nn2)CO[C@H]1CN(C)C(=O)Oc1ccc2ccccc2c1 ?
LMPTP block: -1; STEP inh: -1; DNMT1 inh: 5; SUMO1-SIM PPI: 3

Results for CCOC(=O)c1c(-n2c(C)cc(C=C3C(=O)NC(=S)NC3=O)c2C)sc2c1CCCC2 ?
Scp1 inh: 9; LMPTP block: 2; STEP inh: 3; DNMT1 inh: 100*; SUMO1-SIM PPI: 28; Beacon interf DR: >99; DNMT1 inh conf: 29; DNMT1 interf: -8

Results for CC(C)C[C@@H]1COc2cc(N3CCN(C)CC3)ccc2S(=O)(=O)N1 ?
LMPTP block: -2; SUMO1-SIM PPI: 0

What do the screens show for `CC(C)C1(C)N=C(c2ncccc2C(=O)O)NC1=O` (stereo unspecified)?
Scp1 inh: -11; LMPTP block: -2; STEP inh: -1; DNMT1 inh: 94*; SUMO1-SIM PPI: -2; DNMT1 inh conf: 2; DNMT1 interf: 3

What do the screens show for `O=C(O)C1C2CCC(O2)C1C(=O)Nc1cccc(Br)c1` (stereo unspecified)?
Scp1 inh: -9; LMPTP block: 0; STEP inh: 0; DNMT1 inh: 79*; SUMO1-SIM PPI: 1; DNMT1 inh conf: 3; DNMT1 interf: 4

Results for CCCC(=O)C1C(=O)NC(=O)NC1=O ?
Scp1 inh: 4; LMPTP block: 1; STEP inh: -1; DNMT1 inh: 2; SUMO1-SIM PPI: 1

How did C[C@@]12N[C@@H](Cc3ccccc31)c1ccccc12 do in these assays?
Scp1 inh: -12; LMPTP block: -2; STEP inh: -4; DNMT1 inh: 0; SUMO1-SIM PPI: 0

Results for C#C[C@]1(O)[C@H](O)CC2C3CC[C@H]4C[C@@H](O)CC[C@]4(C)C3CC[C@@]21C (stereo partly specified) ?
LMPTP block: 3; STEP inh: -2; DNMT1 inh: 67*; SUMO1-SIM PPI: 3; DNMT1 inh conf: 4; DNMT1 interf: 4

Results for CCN(CC)c1ccc(/C=C2/C(=O)NC(=O)N(Cc3ccco3)C2=O)cc1 ?
Scp1 inh: 5; LMPTP block: 1; STEP inh: 1; DNMT1 inh: 68*; SUMO1-SIM PPI: -4; DNMT1 inh conf: 1; DNMT1 interf: -1

What do the screens show for `Cc1ccc(N2C(=O)NC(=O)/C(=C\c3cc(C)n(-c4sc5c(c4C#N)CCCC5)c3C)C2=O)cc1`?
Scp1 inh: 2; LMPTP block: 2; STEP inh: 3; DNMT1 inh: 70*; SUMO1-SIM PPI: 51*; Beacon interf DR: >99; DNMT1 inh conf: 20; DNMT1 interf: -5

How did COc1nc2ccccc2c(=O)n1-c1ccc(C)cc1 do in these assays?
Scp1 inh: -2; LMPTP block: 1; STEP inh: -2; DNMT1 inh: 88*; SUMO1-SIM PPI: 3; DNMT1 inh conf: 1; DNMT1 interf: 3
